Screening data deposited in PubChem by several laboratories.
Shown are actives, neighbours in structure and some others; about 2.9% of the full set was active somewhere.
Apaf1 inhib: blocks human Apaf-1 apoptosome activity; AID 489030; reconstituted apoptosome caspase-3 activity, DEVD-Rh110 fluorescence; O14727; actives 0.71% (n = 330,000); inhibition, % at 20 µM; active = inhibition of at least 40% at 20 µM;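 note: plate controls were DMSO wells for no effect and DEVD-CHO caspase inhibitor wells for full effect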
Target sequence (O14727 whole entry, looked up): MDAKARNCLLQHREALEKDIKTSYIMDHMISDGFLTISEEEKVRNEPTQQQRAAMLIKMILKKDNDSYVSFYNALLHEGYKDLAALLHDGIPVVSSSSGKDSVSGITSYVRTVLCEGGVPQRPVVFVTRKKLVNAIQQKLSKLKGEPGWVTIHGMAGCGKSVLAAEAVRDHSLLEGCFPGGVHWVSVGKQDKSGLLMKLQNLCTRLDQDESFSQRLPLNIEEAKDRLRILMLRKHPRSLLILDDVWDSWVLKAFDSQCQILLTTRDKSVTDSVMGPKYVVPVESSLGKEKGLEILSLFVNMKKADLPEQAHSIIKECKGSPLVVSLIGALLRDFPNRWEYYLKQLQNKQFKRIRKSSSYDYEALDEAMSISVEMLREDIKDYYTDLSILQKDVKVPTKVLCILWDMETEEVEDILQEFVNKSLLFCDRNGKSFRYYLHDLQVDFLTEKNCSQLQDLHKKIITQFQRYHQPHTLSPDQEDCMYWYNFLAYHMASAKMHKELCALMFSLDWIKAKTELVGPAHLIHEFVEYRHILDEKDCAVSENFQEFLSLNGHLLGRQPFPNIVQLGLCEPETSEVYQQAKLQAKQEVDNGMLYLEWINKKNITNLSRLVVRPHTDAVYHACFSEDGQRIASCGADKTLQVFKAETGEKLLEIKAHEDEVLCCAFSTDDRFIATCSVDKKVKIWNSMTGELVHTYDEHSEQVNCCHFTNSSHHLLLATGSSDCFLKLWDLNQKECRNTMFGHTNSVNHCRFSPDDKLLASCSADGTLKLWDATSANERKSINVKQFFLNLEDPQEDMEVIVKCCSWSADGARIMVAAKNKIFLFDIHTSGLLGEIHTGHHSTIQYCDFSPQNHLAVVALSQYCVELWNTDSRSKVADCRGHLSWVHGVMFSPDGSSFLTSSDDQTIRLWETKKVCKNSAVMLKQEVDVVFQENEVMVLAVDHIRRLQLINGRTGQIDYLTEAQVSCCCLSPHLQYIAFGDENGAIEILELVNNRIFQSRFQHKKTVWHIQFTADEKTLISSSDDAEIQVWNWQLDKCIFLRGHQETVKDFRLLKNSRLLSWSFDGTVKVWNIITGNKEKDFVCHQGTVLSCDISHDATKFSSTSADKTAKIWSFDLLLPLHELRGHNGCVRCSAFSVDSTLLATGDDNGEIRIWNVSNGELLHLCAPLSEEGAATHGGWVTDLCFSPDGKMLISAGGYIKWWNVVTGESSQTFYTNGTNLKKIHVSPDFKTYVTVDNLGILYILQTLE
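Assay system: Apoptosome proteins | Medium: pH 7.5 Hepes buffer with CHAPS, BSA, DTT | Also added: Cytochrome c and DEVD-Rh110 substrate | Times: 30 min plus 50 min, RT | Detection: Rhodamine 110 fluorescence at Ex 480/Em 540 nm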
MEKK2wt PB1 HTS: raises or lowers MEK5 binding to wildtype human MEKK2 PB1 domain; Q9Y2U5; bead flow cytometry, Alexa488-MEK5 binding to MEKK2 WT; actives lie on both sides; binding response (% of control), % at 10 µM; actives 1.1% (n = 290,000); in the data active = binding response below about 67% or above about 130%
MEKK3 PB1 HTS: modulators (inhibitors or enhancers) of MEK5 binding to human MEKK3 PB1 domain | bead-based flow cytometry, Alexa488-MEK5 binding to MEKK3; actives lie on both sides; 0 = blocked by unlabeled MEK5, 100 = vehicle | actives 1.4% (n = 290,000) | Q99759 | binding response (% of control), % at 10 µM;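 active = binding response more than 3 SD above or below the average of its plate-row segment, actives on both sides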;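 note: Alexa488 bead fluorescence after subtracting the streptavidin-only scavenger bead signal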
UBC13 inh: inhibitors of human UBC13 polyubiquitin chain formation; P61088; TR-FRET; inhibition, % at 20 µM; actives 0.47% (n = 330,000); AID 485273; in the data active = inhibition above about 45%, passing the limit was not always enough
MEKK2mut PB1 HTS: signal of MEK5 binding to mutant human MEKK2 PB1 domain | bead flow cytometry, Alexa488-MEK5 binding to MEKK2 mutant | percent response, % at 10 µM | actives 0.35% (n = 290,000); in the data active = percent response above about 24%, passing the limit was not always enough
* hit, by the source's call; i = inactive; nt = not tested or not shown; [ ] = remark or other dose.

SMILES | Apaf1 inhib | MEKK2wt PB1 HTS | MEKK3 PB1 HTS | UBC13 inh | MEKK2mut PB1 HTS
Cc1cc2cc(CN(Cc3nnnn3C3CCCCC3)CC3CCCO3)c(=O)[nH]c2cc1C (stereo not given) | 16 | 107 | 107 | -5 | 7
COc1cccc2sc(=NC(=O)CS(=O)(=O)c3ccc(Cl)cc3)n(C)c12 | 20 | nt | nt | 22 | nt
Cc1cnc(C(=O)OCC(=O)NC(C)CCc2ccccc2)cn1 (stereo not given) | -11 | 97 | 106 | 7 | -3
Cc1cc(C)nc(SCC(=O)N2CCCCC2)n1 | -3 | -2.0* | 91 | 6 | 14
Cc1ccc(-c2noc(CCC(=O)N3CCN(c4cccc(C(F)(F)F)c4)CC3)n2)cc1 | 42* | 111 | 107 | -8 | 15
COc1ccc(NC(=O)Nc2cc3oc4ccccc4c3cc2OC)cc1 | -3 | nt | nt | 2 | nt
CN(C(=O)CSc1nccc(=O)[nH]1)C1CCCCC1 | 14 | nt | nt | -3 | nt
CCOc1ccc(CN2CCN(CC(O)Cn3c4ccccc4c4ccccc43)CC2)cc1 (stereo not given) | 23 | 138* | 104 | 13 | 9
COC(=O)N/N=C/c1cn(CCOc2ccc(OC)cc2)c2ccccc12 | 7 | 109 | 112 | 2 | 4
COc1ccc(-c2cnc(N)n2CC2CCCO2)cc1 (stereo not given) | -1 | -6.0* | 97 | 10 | 3
COc1ccc(C(=O)N(CC2CCCO2)C(C(=O)NC2CCCC2)c2ccc(Cl)cc2)cc1OC (stereo not given) | 14 | 99 | 103 | -6 | 1
Cc1cc(C)nc(NC(=NCCc2c[nH]c3ccccc23)NC(=O)Nc2ccc(Cl)c(Cl)c2)n1 | 5 | 49* | 109 | -12 | 47
O=C(NCc1ccccc1)C1(CC2CC(c3ccccc3)=NO2)CCNCC1 (stereo not given) | 47* | nt | nt | 40 | nt
CC1(OC(=O)c2cccs2)C(=O)C=C2C=C3CCCN3C=C2C1=O (stereo not given) | 62* | 121 | 110 | -105 | 4
CC1=Nc2ccccc2/C1=C/c1c(N)n2c(S(=O)(=O)C(C)C)nsc2nc1=O | 11 | 78 | 86 | -6 | -18
Cc1nc(NC(=O)C2CCCC2)sc1Cc1ccc2c(c1)OCO2 | 13 | 109 | 107 | -5 | 1
COc1cc(O)c(C(CCN2CCCC(C)C2)c2cc(OC)c(OC)c(OC)c2)c(OC)c1 (stereo not given) | 0 | 95 | 94 | 8 | 1
Cc1ccc(NC(=S)Nc2ccc3[nH]c(=O)[nH]c3c2)cc1C | -16 | 102 | 101 | 10 | 0
CCCCCCCc1ccc(C2NC(=S)NC3=C2C(=O)c2ccccc23)cc1 (stereo not given) | 44* | 105 | 111 | -35 | 2
Cc1ccc(C(=O)N2CCC(C(=O)Nc3cccc([N+](=O)[O-])c3)CC2)cc1 | 14 | 98 | 101 | 29 | 3
CCCCN(Cc1ccccc1)c1ncnc2nc[nH]c12 | 12 | 117 | 110 | 47* | 13
Fc1ccc(-n2cc(CNCCc3ccncc3)c(-c3ccccc3Cl)n2)cc1 | -2 | 113 | 99 | 14 | 10
CCCCNC(=S)Nc1ccc([N+](=O)[O-])cc1 | -2 | 106 | 115 | -12 | -1
CCCN(CCC)CCCNC(=S)Nc1ccc2nc(N3CCCC3)cc(C)c2c1 | -3 | 156* | 106 | 9 | 43
COc1ccc(CCC(=O)Nc2nnc(C(C)(C)C)s2)cc1 | 1 | 110 | 106 | 2 | 6
COc1ccccc1N1CCN(C(=O)COc2ccc(S(=O)(=O)NC(C)(C)C)cc2)CC1 | 6 | 101 | 102 | 10 | 9
Cc1cc(-n2nc(C)cc2C)nc(NS(=O)(=O)c2ccccc2Cl)n1 | 4 | 21* | 101 | 1 | 34
CCCC(=O)C1=C(O)C(C(=O)OC)C(C)(C)CC1=NCc1ccccc1 (stereo not given) | 10 | 109 | 104 | 4 | 12
O=S(=O)(NCC1(N2CCOCC2)CCCCC1)c1ccc(Cl)cc1C(F)(F)F | 15 | 105 | 101 | 7 | 9
c1cc(N2CCCC2)ccc1C(c1nnnn1C1CCCCC1)N1CCOCC1 (stereo not given) | 17 | -5.0* | 96 | 0 | 2
